Test results from ChEMBL document CHEMBL4261518, “Side chain-functionalized aniline-derived ursolic acid derivatives as multidrug resistance reversers that block the nuclear factor-kappa B (NF-κB) pathway and cell proliferation” (Medchemcomm, 2017).
Active and inactive are the calls of the source. No cut-off for these calls is given here.

Experiments:
NCI-H460 [1] = test: Induction of apoptosis in human NCI-H460 cells assessed as necrotic cells at 5 uM after 24 hrs by propidium iodide/Annexin V-FITC staining based flow cytometry (reference value: 2.8%); format: functional
NCI-H460 [2] = test: Inhibition of TNFalpha-induced TAB1 protein expression in human NCI-H460 cells by Western blot analysis; format: functional, cell-based
Method in brief: (§1)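 TNF-α-stimulated NCI-H460 cells treated with compound, lysed in ice-cold RIPA with protease and phosphatase inhibitors, protein measured by Bradford. Equal protein run on 12% SDS-PAGE, transferred to PVDF. Probed overnight at 4 °C for TAK1, TAB1, IKKα, p-IKKα/β or NF-κB p65, then HRP secondary (1:2000), chemiluminescence, β-actin loading control. Three separate experiments.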

NCI-H460 [3] = test: Induction of ROS generation in human NCI-H460 cells at 5 uM after 24 hrs by DCF-DA staining based flow cytometry (reference value: 12.9%); format: functional
[4] = Cytotoxicity against human NCI-H460/DOX cells after 48 hrs by MTT assay; format: functional, cell-based; conditions: NCI-H460, 48 h
Method in brief: (§2)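 Cells grown overnight in DMEM + 10% FBS at 37 °C under 5% CO2, then given a range of compound concentrations for 48 h. MTT added for about 4 h, medium replaced by DMSO, absorbance read at 570/630 nm. IC50 reported as mean ± SD of five independent experiments.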

NCI-H460 [5] = test: Induction of apoptosis in human NCI-H460 cells assessed as late apoptotic cells at 10 uM after 24 hrs by propidium iodide/Annexin V-FITC staining based flow cytometry (reference value: 5.4%); format: functional
[6] = molecular target: Transcription factor p65 (Homo sapiens) (UniProt Q04206); test: Inhibition of TNFalpha-induced NF-kB p65 activation human NCI-H460 cells assessed as reduction in DNA binding ability at 5 to 10 uM by ELISA relative to control; format: cell-based
NCI-H460 [7] = test: Inhibition of TNFalpha-induced IKKalpha protein expression in human NCI-H460 cells at 5 to 10 uM by Western blot analysis; format: functional, cell-based; method in brief: as §1
NCI-H460 [8] = test: Induction of apoptosis in human NCI-H460 cells assessed as necrotic cells at 10 uM after 24 hrs by propidium iodide/Annexin V-FITC staining based flow cytometry (reference value: 2.8%); format: functional
NCI-H460 [9] = test: Cell cycle arrest in human NCI-H460 cells assessed as accumulation at G2-phase at 5 uM after 24 to 48 hrs by propidium iodide staining based flow cytometry (reference value: 3.82%); format: functional
NCI-H460 [10] = test: Cell cycle arrest in human NCI-H460 cells assessed as accumulation at S-phase at 5 uM after 24 to 48 hrs by propidium iodide staining based flow cytometry (reference value: 54.36%); format: functional
NCI-H460 [11] = test: Inhibition of TNFalpha-induced TAK1 protein expression in human NCI-H460 cells by Western blot analysis; format: functional, cell-based; method in brief: as §1
[12] = molecular target: Inhibitor of NF-kappa-B kinase alpha/beta (Homo sapiens) (UniProt O14920+O15111); test: Inhibition of TNFalpha-induced IKKalpha/beta phosphorylation in human NCI-H460 cells by Western blot analysis; format: cell-based; method in brief: as §1
[13] = Resistant factor, ratio of IC50 for human HepG2/DOX cells to IC50 for human HepG2 cells; format: functional
NCI-H460 [14] = test: Induction of apoptosis in human NCI-H460 cells assessed as chromatin condensation after 24 hrs by Hoechst 33258 staining based fluorescence microscopic method; format: functional, cell-based
Method in brief: (§3)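 NCI-H460 cells (2 × 10^6) in six-well plates exposed to 5 or 10 μM for 24 h. Fixed 10 min in 4% paraformaldehyde, washed in cold PBS, stained with Hoechst 33258 for 5 min in the dark. Viewed by fluorescence microscopy at ex 350/em 460 nm; brightly stained condensed nuclei scored as apoptotic.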

NCI-H460 [15] = test: Induction of apoptosis in human NCI-H460 cells assessed as early apoptotic cells at 10 uM after 24 hrs by propidium iodide/Annexin V-FITC staining based flow cytometry (reference value: 2.79%); format: functional
MGC-803 = test: Cytotoxicity against human MGC803 cells after 48 hrs by MTT assay; format: functional, cell-based; conditions: MGC-803, 48 h; method in brief: as §2
NCI-H460 [16] = test: Induction of apoptosis in human NCI-H460 cells assessed as late apoptotic cells at 5 uM after 24 hrs by propidium iodide/Annexin V-FITC staining based flow cytometry (reference value: 5.4%); format: functional
[17] = Inhibition of TNFalpha-induced NF-kB (unknown origin) activation expressed in human NCI-H460 cells after 7 hrs by luciferase reporter gene assay; format: cell-based; conditions: NCI-H460, 7 h
Method in brief: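 NCI-H460 cells transiently co-transfected with pNF-κB-Luc reporter and pSV-β-galactosidase internal control by lipofectamine. Medium changed after 6 h, then 6 h further culture. TNF-α (15 ng ml–1) plus compound given together for 7 h. Luciferase ratio to TNF-α-only cells, corrected for non-TNF background and viability. IC50 from sigmoidal variable-slope fit.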

NCI-H460 [18] = test: Induction of ROS generation in human NCI-H460 cells at 10 uM after 24 hrs by DCF-DA staining based flow cytometry (reference value: 12.9%); format: functional
[19] = Cytotoxicity against human SPCA2 cells after 48 hrs by MTT assay; format: functional, cell-based; conditions: SPCA2, 48 h; method in brief: as §2
NCI-H460 [20] = test: Inhibition of TNFalpha-induced NF-kB protein expression in human NCI-H460 cells by Western blot analysis; format: functional, cell-based; method in brief: as §1
NCI-H460 [21] = test: Cytotoxicity against human NCI-H460 cells after 48 hrs by MTT assay; format: functional, cell-based; conditions: NCI-H460, 48 h; method in brief: as §2
NCI-H460 [22] = test: Induction of apoptosis in human NCI-H460 cells assessed as nuclear condensation after 24 hrs by Hoechst 33258 staining based fluorescence microscopic method; format: functional, cell-based; method in brief: as §3
NCI-H460 [23] = test: Cell cycle arrest in human NCI-H460 cells assessed as accumulation at G1-phase at 5 uM after 24 to 48 hrs by propidium iodide staining based flow cytometry (reference value: 41.83%); format: functional
A549 = test: Cytotoxicity against human A549 cells after 48 hrs by MTT assay; format: functional, cell-based; conditions: A549, 48 h; method in brief: as §2
NCI-H460 [24] = test: Induction of ROS generation in human NCI-H460 cells at 10 uM after 24 hrs by DCF-DA staining based flow cytometry relative to control; format: functional
NCI-H460 [25] = test: Induction of apoptosis in human NCI-H460 cells assessed as live cells at 10 uM after 24 hrs by propidium iodide/Annexin V-FITC staining based flow cytometry (reference value: 89%); format: functional
NCI-H460 [26] = test: Cytotoxicity against human NCI-H460 cells harboring pNF-kB-Luc assessed as reduction in cell viability after 7 hrs by MTT assay relative to control; design: concentration or dose not given beside the values; conditions: nci-h460, 7 h
NCI-H460 [27] = test: Cell cycle arrest in human NCI-H460 cells assessed as accumulation at G1-phase at 10 uM after 24 to 48 hrs by propidium iodide staining based flow cytometry (reference value: 41.83%); format: functional
NCI-H460 [28] = test: Induction of apoptosis in human NCI-H460 cells assessed as early apoptotic cells at 5 uM after 24 hrs by propidium iodide/Annexin V-FITC staining based flow cytometry (reference value: 2.79%); format: functional
NCI-H460 [29] = test: Cell cycle arrest in human NCI-H460 cells assessed as accumulation at G2-phase at 10 uM after 24 to 48 hrs by propidium iodide staining based flow cytometry (reference value: 3.82%); format: functional
T-24 = test: Cytotoxicity against human T24 cells after 48 hrs by MTT assay; format: functional, cell-based; conditions: T-24, 48 h; method in brief: as §2
[30] = Cytotoxicity against human HepG2/DOX cells after 48 hrs by MTT assay; format: functional, cell-based; method in brief: as §2
NCI-H460 [31] = test: Induction of apoptosis in human NCI-H460 cells after 24 hrs by propidium iodide/Annexin V-FITC staining based flow cytometry; format: functional, cell-based
L02 = test: Cytotoxicity against human HL7702 cells after 48 hrs by MTT assay; format: cell-based; conditions: L02, 48 h; method in brief: as §2
HepG2 = test: Cytotoxicity against human HepG2 cells after 48 hrs by MTT assay; format: functional, cell-based; conditions: HepG2, 48 h; method in brief: as §2
[32] = Resistant factor, ratio of IC50 for human NCI-H460/DOX cells to IC50 for human NCI-H460 cells; format: functional
NCI-H460 [33] = test: Induction of apoptosis in human NCI-H460 cells assessed as live cells at 5 uM after 24 hrs by propidium iodide/Annexin V-FITC staining based flow cytometry (reference value: 89%); format: functional
NCI-H460 [34] = test: Cell cycle arrest in human NCI-H460 cells assessed as accumulation at S-phase at 10 uM after 24 to 48 hrs by propidium iodide staining based flow cytometry (reference value: 54.36%); format: functional

Chain of Transcription factor p65 (Homo sapiens) (Q04206 whole entry): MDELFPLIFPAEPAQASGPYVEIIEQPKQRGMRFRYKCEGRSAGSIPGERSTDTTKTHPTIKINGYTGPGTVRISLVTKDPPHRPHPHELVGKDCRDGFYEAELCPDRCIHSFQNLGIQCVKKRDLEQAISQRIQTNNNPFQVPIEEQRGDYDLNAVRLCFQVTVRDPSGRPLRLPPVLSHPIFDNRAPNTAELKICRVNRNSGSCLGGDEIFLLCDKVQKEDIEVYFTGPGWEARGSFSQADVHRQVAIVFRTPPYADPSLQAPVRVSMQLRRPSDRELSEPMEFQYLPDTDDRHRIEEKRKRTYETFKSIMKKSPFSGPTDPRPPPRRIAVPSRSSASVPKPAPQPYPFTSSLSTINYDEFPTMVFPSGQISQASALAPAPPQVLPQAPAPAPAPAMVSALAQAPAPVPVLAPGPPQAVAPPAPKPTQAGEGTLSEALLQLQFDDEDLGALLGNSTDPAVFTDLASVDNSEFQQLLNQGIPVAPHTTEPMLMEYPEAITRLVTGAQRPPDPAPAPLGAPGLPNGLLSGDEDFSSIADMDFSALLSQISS

For `CC(=O)O[C@H]1CC[C@]2(C)[C@H]3CC=C4[C@@H]5[C@@H](C)[C@H](C)CC[C@]5(C(=O)NCCN(C)C)CC[C@@]4(C)[C@]3(C)CC[C@H]2C1(C)C`, the Activity (NCI-H460 [1]) was 3.85%, the inhibition (NCI-H460 [2]) was “Dose-dependent effect” and the Activity (NCI-H460 [3]) was 14.9%. It also gave an IC50 [4] of 5.2 µM, an Activity (NCI-H460 [5]) of 5.16% and a fold change (FC) [6] of 2.3. For the same compound, the inhibition (NCI-H460 [7]) was “Active”, the Activity (NCI-H460 [8]) was 5.8% and the Activity (NCI-H460 [9]) was 4.46%. The Activity (NCI-H460 [10]) was 46.27%, the inhibition (NCI-H460 [11]) was “Dose-dependent effect” and the inhibition [12] was “Dose-dependent effect”. The “Ratio IC50” value [13] was 1.33, the Activity (NCI-H460 [14]) was “Dose-dependent effect” and the Activity (NCI-H460 [15]) was 47.1%. For the same compound, the IC50 (MGC-803) was 7.96 µM, the Activity (NCI-H460 [16]) was 3.9% and the IC50 [17] was 0.36 µM. For the same compound, the Activity (NCI-H460 [18]) was 40.8%, the IC50 [19] was 5.38 µM and the inhibition (NCI-H460 [20]) was “Dose-dependent effect”. The IC50 (NCI-H460 [21]) was 3.08 µM, the Activity (NCI-H460 [22]) was “Dose-dependent effect” and the Activity (NCI-H460 [23]) was 49.26%. For the same compound, the IC50 (A549) was 4.32 µM, the “fold change (FC)” value (NCI-H460 [24]) was >3 and the Activity (NCI-H460 [25]) was 41.9%. The Activity (NCI-H460 [26]) was < 5%, the Activity (NCI-H460 [27]) was 53.82% and the Activity (NCI-H460 [28]) was 12.3%. The Activity (NCI-H460 [29]) was 4.23%, the IC50 (T-24) was 5.51 µM and the IC50 [30] was 10.8 µM. The Activity (NCI-H460 [31]) was “Dose-dependent effect”, the IC50 (L02) was > 50 µM and the IC50 (HepG2) was 8.14 µM. The “Ratio IC50” value [32] was 1.68, the Activity (NCI-H460 [33]) was 79.9% and the Activity (NCI-H460 [34]) was 41.95%.
